Assays:
Type in all cases: functional
[1] = species on record: Mus musculus; assay: Percent inhibition of [3H]colchicine binding to tubulin with molar ratio of 1:10 (inhibitor: [3H]colchicine)
[2] = species on record: Mus musculus; assay: Percent inhibition of [3H]-colchicine binding to tubulin with molar ratio of 1:1 (inhibitor: [3H]-colchicine)
Outline: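 5 µM ligand, 5 µM tubulin and 5 µM [3H]colchicine in PMEG buffer (PME plus 0.1 mM GTP) were incubated 1.5 h at 37 °C, then quenched on ice. Bound label was separated by centrifuged G-50 gel filtration and counted by scintillation. Percent inhibition is relative to a no-ligand control, run in quadruplicate and averaged.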

[3] = species on record: Mus musculus; assay: Concentration required to effect a 50% reduction in microtubule polymerization; conditions: read-out: I50
Outline: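 GTP was added to 1 mM final and the sample warmed to 37 °C. Turbidity was followed at 400 nm, and percent inhibition was taken from plateau absorbance versus a no-ligand control. I50 was interpolated from the inhibition–concentration plot.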

SMILES	Inhibition [1]	Inhibition [2]	IC50 [3]
COc1cc2c(c(OC)c1OC)-c1ccc(OC)c(=O)cc1[C@@H](NC(C)=O)CC2 [COLCHICINE]	89.7%	37.2%	5.1 µM
COc1cc2c(c(OC)c1OC)-c1ccc(-c3ccccc3)c(=O)cc1[C@@H](NC(C)=O)CC2	25.6%	10.6%	57 µM
COc1cc2c(c(OC)c1OC)-c1ccc(Br)c(=O)cc1[C@@H](NC(C)=O)CC2	97.4%	59.4%	3.3 µM
COc1cc2c(c(OC)c1OC)-c1ccc(CC(C)C)c(=O)cc1[C@@H](NC(C)=O)CC2	36.7%	13.4%	8.5 µM
CCc1ccc2c(cc1=O)[C@@H](NC(C)=O)CCc1cc(OC)c(OC)c(OC)c1-2	96.5%	54.9%	4.2 µM
COc1cc2c(c(OC)c1OC)-c1ccc(C(C)(C)C)c(=O)cc1[C@@H](NC(C)=O)CC2	69.4%	21.9%	4.2 µM
CCOc1ccc2c(cc1=O)[C@@H](NC(C)=O)CCc1cc(OC)c(OC)c(OC)c1-2	75%	24.6%	6.1 µM
COc1cc2c(c(OC)c1OC)-c1ccc(F)c(=O)cc1[C@@H](NC(C)=O)CC2	50.2%	11%	8.2 µM
COc1cc2c(c(OC)c1OC)-c1cccc(=O)cc1[C@@H](NC(C)=O)CC2 [CHOLCHICIDE]	53.7%	13.2%	7.9 µM
COc1cc2c(c(OC)c1OC)-c1ccc(Cl)c(=O)cc1[C@@H](NC(C)=O)CC2	96.2%	57.2%	3.7 µM
COc1cc2c(c(OC)c1OC)-c1ccc(OC(C)C)c(=O)cc1[C@@H](NC(C)=O)CC2	50.5%	10.1%	23 µM
COc1cc2c(c(OC)c1OC)-c1ccc(C)c(=O)cc1[C@@H](NC(C)=O)CC2	96.7%	56.6%	4.1 µM
COc1cc2c(c(OC)c1OC)-c1ccc(I)c(=O)cc1[C@@H](NC(C)=O)CC2	98.3%	74%	3.8 µM
CCCc1ccc2c(cc1=O)[C@@H](NC(C)=O)CCc1cc(OC)c(OC)c(OC)c1-2	89.2%	41.7%	3.5 µM
CCC(C)c1ccc2c(cc1=O)[C@@H](NC(C)=O)CCc1cc(OC)c(OC)c(OC)c1-2 (some centres not stated)	57.1%	19.6%	10 µM
COc1cc2c(c(OC)c1OC)-c1ccc(C(C)C)c(=O)cc1[C@@H](NC(C)=O)CC2	90%	44.9%	4.2 µM
COc1cc2c(c(OC)c1OC)-c1ccc(N=[N+]=[N-])c(=O)cc1[C@@H](NC(C)=O)CC2	95.8%	51.1%	4.2 µM
CCCOc1ccc2c(cc1=O)[C@@H](NC(C)=O)CCc1cc(OC)c(OC)c(OC)c1-2	54.8%	16.6%	11 µM
CCCCc1ccc2c(cc1=O)[C@@H](NC(C)=O)CCc1cc(OC)c(OC)c(OC)c1-2	24.7%	13.9%	26 µM
